SMILES strings stand for the structures. Substitutions are numbered along the chain they refer to.

The target of one assay is T1, UBIAD1 (Homo sapiens, UniProt Q9Y5Z9).
T1 sequence (Q9Y5Z9 1-338): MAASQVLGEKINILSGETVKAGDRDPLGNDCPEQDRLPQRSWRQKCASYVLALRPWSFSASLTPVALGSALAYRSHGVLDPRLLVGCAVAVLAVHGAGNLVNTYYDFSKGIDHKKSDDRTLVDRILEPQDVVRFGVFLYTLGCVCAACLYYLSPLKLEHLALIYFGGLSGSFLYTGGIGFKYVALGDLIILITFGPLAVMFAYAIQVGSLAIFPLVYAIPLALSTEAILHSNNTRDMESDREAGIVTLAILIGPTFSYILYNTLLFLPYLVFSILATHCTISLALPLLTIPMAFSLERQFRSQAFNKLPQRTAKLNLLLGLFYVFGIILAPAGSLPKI
Briefly: UBIAD1 activity with exogenous isoprenyl pyrophosphates in statin-blocked cells. The assay is classed as cell-based. To be noted: 1 μM vitamin K3, 10 μM atorvastatin or simvastatin, 20 μM GPP, FPP or GGPP. In a few lines: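 FIXgla-PC/HEK293 reporter cells were pre-incubated for 12 h with 10 μM atorvastatin or simvastatin to block endogenous isoprenyl pyrophosphate. Medium then contained 1 μM vitamin K3, statin (10 μM) and 20 μM GPP, FPP or GGPP as side-chain substrate. Carboxylated FIXgla-PC was quantified by ELISA and normalized to GGPP (100%). Mean ± SD, n=3 independent experiments.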

For another assay, the target named is T2, UBIAD1 K181A (Homo sapiens, UniProt Q9Y5Z9, K181A).
T2 sequence (Q9Y5Z9 1-338 K181A): T1 sequence (Q9Y5Z9 1-338) with K181A
The assay is described as follows: GGPP recognition by UBIAD1 variant. In kind it is cell-based. The note with it: 1 μM vitamin K3, statin-blocked mevalonate pathway. The essentials: (§1)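 Ubiad1-knockout FIXgla-PC/HEK293 cells were transiently transfected with wild-type or mutant UBIAD1. At 24 h they were pre-treated with 10 μM atorvastatin for 3 h. They were then given 1 μM vitamin K3, 10 μM atorvastatin and increasing GGPP for 24 h. Carboxylated FIXgla-PC was read by ELISA, and GGPP EC50 came from a curve fit. Mean ± SD.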

The target of a further assay is T3, UBIAD1 G186R (Homo sapiens, UniProt Q9Y5Z9, G186R).
T3 sequence (Q9Y5Z9 1-338 G186R): T1 sequence (Q9Y5Z9 1-338) with G186R
Briefly: GGPP recognition by UBIAD1 variant. In kind it is cell-based. The note with it: 1 μM vitamin K3, statin-blocked mevalonate pathway. The essentials: as §1

Assay [1] deals with UBIAD1-deficient FIXgla-PC/HEK293 reporter cells. Briefly: VKD carboxylation of FIXgla-PC supported by K vitamins in UBIAD1-knockout cells. In kind it is cell-based, human. The note with it: for support of VKD carboxylation of reporter protein: UBIAD1-deficient (knockout) FIXgla-PC/HEK293 cells. The essentials: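 Ubiad1-knockout FIXgla-PC/HEK293 reporter cells were cultured for 24 h with increasing concentrations of vitamin K1, MK-4, vitamin K3, or menaquinones with 1–4 or 7 isoprene units. K vitamin stocks were made in polyethoxylated castor oil. Carboxylated FIXgla-PC was determined by ELISA, and half-maximal stimulation concentration (EC50) came from curve fitting. Mean ± SD.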

Assay [2] concerns FIXgla-PC/HEK293 reporter cells. Briefly: VKD carboxylation of reporter protein FIXgla-PC supported by K vitamins. In kind it is cell-based, human. The note with it: intact FIXgla-PC/HEK293 cells, 0.015 nM to 1000 nM, 24 hours. The essentials:
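Intact FIXgla-PC/HEK293 cells (stable reporter: protein C with factor IX Gla domain) were grown in DMEM/F12 with 10% FBS. They were incubated for 24 h with vitamin K1, MK-4, vitamin K3 or MK-1/2/3/4/7 at 0.015 nM to 1000 nM, from stocks in polyethoxylated castor oil. Carboxylated reporter was measured by ELISA (anti-carboxylated FIXgla capture, HRP anti-protein C, ABTS).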

The subject of the next assay is mutant zebrafish. The note with it: L65Q mutant zebrafish; cited from earlier work.
The test system of assay [3] is FIXgla-PC/HEK293 reporter cells. The assay is described as follows: Inhibition of vitamin K3-supported VKD carboxylation. In kind it is cell-based, human. To be noted: 1 μM vitamin K3 as substrate, 24 hours. In a few lines:
(§2)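 HEK293 cells stably expressing FIXgla-PC (protein C whose Gla domain is replaced by that of factor IX), grown in DMEM/F12 with 10% FBS. Vitamin K stocks are made in polyethoxylated castor oil. Cells are cultured with vitamin K for 24 h. The medium is collected and used directly in an ELISA for carboxylated FIXgla-PC, with an anti-carboxylated FIX Gla-domain mAb, HRP anti-protein C and ABTS substrate.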

The test system is the same in assay [4]. The assay is described as follows: Inhibition of vitamin K1-supported VKD carboxylation. The assay is classed as cell-based, human. The note with it: 5 μM vitamin K1 as substrate, 24 hours. In a few lines:
as §2

The next assay has as its system kidneys. To be noted: kidneys of atorvastatin-treated mice; cited from earlier work.

`CC(C)=CCC/C(C)=C/CC/C(C)=C/COP(=O)(O)OP(=O)(O)O` [FPP, farnesyl pyrophosphate]: the “support of VKD carboxylation as side chain source” value (“support … as side chain source” below) at UBIAD1 is “support VKD carboxylation”.

For the molecule `CC(C)=CCC/C(C)=C/CC/C(C)=C/CC/C(C)=C/COP(=O)(O)OP(=O)(O)O` [GGPP, geranylgeranyl pyrophosphate], the “support … as side chain source” value on UBIAD1 is reported as “support VKD carboxylation”. The “increase of EC50 value of GGPP vs wild-type” value on UBIAD1 K181A and on UBIAD1 G186R was 5 fold each time.

In the case of `CC(C)=CCC/C(C)=C/COP(=O)(O)OP(=O)(O)O` [GPP, geranyl pyrophosphate], the “support … as side chain source” value at UBIAD1 is listed as “support VKD carboxylation”.

On to `CC(C)=CCC1=C(C)C(=O)c2ccccc2C1=O` [MK-1], for which, in assay [1], the “support of VKD carboxylation of reporter protein” value (“support … of reporter protein” below) is listed as “unable to support VKD carboxylation”.

In the case of `CC(C)=CCC/C(C)=C/CC/C(C)=C/CC/C(C)=C/CC1=C(C)C(=O)c2ccccc2C1=O` [MK-4, menaquinone-4], the “support … of reporter protein” value in assay [2] and in assay [1] was “efficiently support VKD carboxylation” throughout. The “rescue of the vascular phenotype” value in the assay with mutant zebrafish is given as 58%.

On to `CC(C)=CCC/C(C)=C/CC/C(C)=C/CC/C(C)=C/CC/C(C)=C/CC/C(C)=C/CC/C(C)=C/CC1=C(C)C(=O)c2ccccc2C1=O` [MK-7], for which, in [2], the “support … of reporter protein” value is recorded as “efficiently support VKD carboxylation”. For the same molecule, the “carboxylation efficiency relative to MK-4” value in [1] (MK-7 higher than MK-4) is “about 3 fold”. For the same molecule, in assay [1] (read-out: EC50 (half-maximal stimulation concentration) of K vitamins for VKD carboxylation, UBIAD1-deficient FIXgla-PC/HEK293 cells), the EC50 came out at 2.3 nM.

`CC(C)c1c(C(=O)Nc2ccccc2)c(-c2ccccc2)c(-c2ccc(F)cc2)n1CC[C@@H](O)C[C@@H](O)CC(=O)O` [atorvastatin]: the “inhibition of VKD carboxylation” value in assay [3] is recorded as “dose-response inhibition of VKD carboxylation”. Also, the “effect on vitamin K1-supported carboxylation” value in [4] was “do not affect vitamin K1-supported carboxylation”. The “reduction of MK-4 production” value in the assay with kidneys is on record as ~ 45%.

Regarding `CCC(C)(C)C(=O)O[C@H]1C[C@@H](C)C=C2C=C[C@H](C)[C@H](CC[C@@H]3C[C@@H](O)CC(=O)O3)[C@H]21` [simvastatin], the “inhibition of VKD carboxylation” value in [3] is “dose-response inhibition of VKD carboxylation”. Also, the “effect on vitamin K1-supported carboxylation” value in [4] is on record as “do not affect vitamin K1-supported carboxylation”.

In the case of `CC1=C(C/C=C(\C)CCC[C@H](C)CCC[C@H](C)CCCC(C)C)C(=O)c2ccccc2C1=O` [vitamin K1, phylloquinone], the “support … of reporter protein” value in assay [1] is recorded as “efficiently support VKD carboxylation”. Further, the “rescue of the vascular phenotype” value with mutant zebrafish is 6%.

Source of the values: article PMC9064899 (The FEBS journal, 2021).
